These results are taken from ChEMBL document CHEMBL1772996, “Bioactive constituents from the roots of Panax japonicus var. major and development of a LC-MS/MS method for distinguishing between natural and artifactual compounds” (J Nat Prod, 2011).

pIC50: −log10 of the molar value. Activity calls are given as the source filed them. The calls are words filed in the database; no cut-off is given here.

Experiment [1] can be described thus: Inhibition of yeast alpha-glucosidase assessed as p-nitrophenol release after 20 mins by microplate spectrophotometer. More on the design: species or system Saccharomyces cerevisiae.
Another experiment concerns A549. Description: Cytotoxicity against human A549 cells assessed as growth inhibition after 3 days by sulforhodamine B assay. The format is functional, cell-based. (In SRB staining, fixed cells bind dye roughly in proportion to their protein.)
Experiment [2] deals with Neutrophil. Description: Inhibition of superoxide anion generation in human neutrophils in response to fMLP/CB.
Another experiment deals with KB. Description: Cytotoxicity against human KB cells assessed as growth inhibition after 3 days by sulforhodamine B assay. It counts as functional.
Another experiment relates to HCT-8. Description: Cytotoxicity against human HCT8 cells assessed as growth inhibition after 3 days by sulforhodamine B assay. The format is functional, cell-based.
In another experiment the test system is DU-145. Description: Cytotoxicity against human DU145 cells assessed as growth inhibition after 3 days by sulforhodamine B assay. It counts as functional.
The test system of experiment [3] is Neutrophil. Description: Inhibition of fMLP/CB-activated human neutrophil degranulation assessed as inhibition of elastase release using MeO-Suc-Ala-Ala-Pro-Val-p-nitroanilide as a substrate after 5 mins. It counts as functional, cell-based. The method in brief: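 Neutrophils from dextran sedimentation, Ficoll Hypaque centrifugation and hypotonic erythrocyte lysis (>98% viable by trypan blue), held in Ca2+-free HBSS pH 7.4 at 4 °C; 5×10^5/mL cells with 100 μM substrate equilibrated 37 °C 2 min, compound 5 min, then 100 nM FMLP plus 0.5 μg/mL CB; A405 monitored continuously; expressed as % of initial rate in drug-free activated control; mean ± S.E.M., n = 3–4; top concentration 30 μM.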

The test system of experiment [4] is Neutrophil. Description: Inhibition of fMLP/CB-stimulated superoxide anion generation in human neutrophils. The format is functional, cell-based. The method in brief:
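Isolated human neutrophils (dextran sedimentation, Ficoll Hypaque, hypotonic lysis; >98% viable) with 0.5 mg/mL ferricytochrome c and 1 mM Ca2+, 37 °C 2 min, compound 5 min; CB 1 μg/mL 3 min, then 100 nM FMLP 10 min; SOD-inhibitable cytochrome c reduction followed continuously at 550 nm with stirring; mean ± S.E.M., n = 3–4; top concentration 30 μM.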

`C[C@H]1O[C@H](O[C@H]2[C@H](O)[C@@H](O)[C@@H](O[C@H]3[C@H](O)[C@@H](O)C(O)O[C@@H]3CO)O[C@@H]2CO)[C@H](O)[C@@H](O)[C@@H]1N[C@H]1C=C(CO)[C@@H](O)[C@H](O)[C@H]1O` (stereo partly specified) [ACARBOSE]: the negative-log IC50 (pIC50) (commonly −log10 of the IC50, conventionally taken in molar units) in experiment [1] is 3.17.
In the case of `COC(=O)[C@H]1O[C@@H](O[C@H]2CC[C@]3(C)[C@H]4CC=C5[C@@H]6CC(C)(C)CC[C@]6(C(=O)O[C@@H]6O[C@H](CO)[C@@H](O)[C@H](O)[C@H]6O)CC[C@@]5(C)[C@]4(C)CC[C@H]3C2(C)C)[C@H](O)[C@@H](O)[C@@H]1O`, the “growth inhibition (GI)” value with A549, in the experiment with KB, in the experiment on HCT-8 and in the experiment on DU-145 was “inactive” in each case. Moreover, the results for the pIC50 in the experiment on Neutrophil [2] and in the experiment with Neutrophil [3] were 4.87 and 5.71, respectively.
`CC1(C)CC[C@]2(C(=O)O[C@@H]3O[C@H](CO)[C@@H](O)[C@H](O)[C@H]3O)CC[C@]3(C)C(=CC[C@@H]4[C@@]5(C)CC[C@H](O[C@@H]6O[C@H](C(=O)O)[C@@H](O)[C@H](O)[C@H]6O[C@H]6OC[C@@H](O)[C@H](O)[C@H]6O)C(C)(C)[C@@H]5CC[C@]43C)[C@@H]2C1` [PSEUDOGINSENOSIDE RT1]: the “growth inhibition (GI)” value with A549, in the experiment on KB, with HCT-8 and in the experiment with DU-145 was “inactive” each time. Moreover, the pIC50 in the experiment with Neutrophil [4] is 4.71; with Neutrophil [3], 4.35.
In the case of `CC1(C)CC[C@]2(C(=O)O)CC[C@]3(C)C(=CC[C@@H]4[C@@]5(C)CC[C@H](O)C(C)(C)[C@@H]5CC[C@]43C)[C@@H]2C1` [OLEANOLIC_ACID], the “growth inhibition (GI)” value in the experiment with A549, with KB, in the experiment with HCT-8 and in the experiment with DU-145 was “inactive” in each case. For the same molecule, the pIC50 in the experiment on Neutrophil [4] was 5.86; in the experiment on Neutrophil [3], 6.12.
As to `CC1(C)CC[C@]2(C(=O)O[C@@H]3O[C@H](CO)[C@@H](O)[C@H](O)[C@H]3O)CC[C@]3(C)C(=CC[C@@H]4[C@@]5(C)CC[C@H](O[C@@H]6O[C@H](C(=O)O)[C@@H](O)[C@H](O)[C@H]6O)C(C)(C)[C@@H]5CC[C@]43C)[C@@H]2C1` [CHIKUSETSUSAPONIN IVA], the “growth inhibition (GI)” value in the experiment with A549, in the experiment on KB, in the experiment with HCT-8 and in the experiment with DU-145 was “inactive” each time. Further, the pIC50 in the experiment on Neutrophil [4] was 5.54; with Neutrophil [3] it was 5.32.
Take `COC(=O)[C@H]1O[C@@H](O[C@H]2CC[C@]3(C)[C@H]4CC=C5[C@@H]6CC(C)(C)CC[C@]6(C(=O)O[C@@H]6O[C@H](CO)[C@@H](O)[C@H](O)[C@H]6O)CC[C@@]5(C)[C@]4(C)CC[C@H]3C2(C)C)[C@H](O[C@H]2OC[C@@H](O)[C@H](O)[C@H]2O)[C@@H](O)[C@@H]1O` [PSEUDOGINSENOSIDE RT1 METHYL ESTER]: the “growth inhibition (GI)” value in the experiment on A549, in the experiment on KB, with HCT-8 and with DU-145 was “inactive” each time. Moreover, the pIC50 with Neutrophil [4] is 5.28; in the experiment with Neutrophil [3] it was 5.11.
